Source: ChEMBL document CHEMBL1122814, “Selective thromboxane synthetase inhibitors. 1. 1-[(Aryloxy)alkyl]-1H-imidazoles” (J Med Chem, 1985)

How the values were obtained:
Thromboxane-A synthase = target: T1, Thromboxane-A synthase (Homo sapiens, UniProt P24557); assay: Inhibitory activity against thromboxane A2 synthetase
T1 sequence (P24557 whole entry): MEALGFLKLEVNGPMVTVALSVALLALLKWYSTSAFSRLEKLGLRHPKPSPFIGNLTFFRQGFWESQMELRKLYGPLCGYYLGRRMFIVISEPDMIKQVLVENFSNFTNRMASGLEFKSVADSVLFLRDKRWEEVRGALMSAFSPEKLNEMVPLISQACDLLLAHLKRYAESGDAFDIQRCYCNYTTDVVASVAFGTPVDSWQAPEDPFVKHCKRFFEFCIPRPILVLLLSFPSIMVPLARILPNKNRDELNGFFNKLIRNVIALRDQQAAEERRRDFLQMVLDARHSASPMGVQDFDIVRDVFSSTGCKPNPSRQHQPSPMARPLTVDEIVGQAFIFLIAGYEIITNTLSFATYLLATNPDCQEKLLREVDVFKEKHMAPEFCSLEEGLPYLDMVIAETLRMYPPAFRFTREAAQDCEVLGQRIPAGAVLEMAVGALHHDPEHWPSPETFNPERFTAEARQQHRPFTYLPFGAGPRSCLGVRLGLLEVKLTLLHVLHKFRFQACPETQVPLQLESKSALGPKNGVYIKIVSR
How it was run: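 Human platelet microsomes, cyclooxygenase inactivated with 30 μM indomethacin (30 min, 0 °C). Compound preincubated 2 min on ice, pH 7.8 phosphate. Then 1 min on ice with freshly made PGH2 (from 0.1 mM arachidonic acid and ram seminal vesicle microsomes). Stopped with EtOH. TxB2 measured by RIA in triplicate; dose-response curves over several concentrations.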

[1] = target: T2, Cytochrome P450 11B1, mitochondrial (Rattus norvegicus, UniProt P15393); assay: Inhibition of rat adrenal 11-beta-hydroxylase
T2 sequence (P15393 whole entry): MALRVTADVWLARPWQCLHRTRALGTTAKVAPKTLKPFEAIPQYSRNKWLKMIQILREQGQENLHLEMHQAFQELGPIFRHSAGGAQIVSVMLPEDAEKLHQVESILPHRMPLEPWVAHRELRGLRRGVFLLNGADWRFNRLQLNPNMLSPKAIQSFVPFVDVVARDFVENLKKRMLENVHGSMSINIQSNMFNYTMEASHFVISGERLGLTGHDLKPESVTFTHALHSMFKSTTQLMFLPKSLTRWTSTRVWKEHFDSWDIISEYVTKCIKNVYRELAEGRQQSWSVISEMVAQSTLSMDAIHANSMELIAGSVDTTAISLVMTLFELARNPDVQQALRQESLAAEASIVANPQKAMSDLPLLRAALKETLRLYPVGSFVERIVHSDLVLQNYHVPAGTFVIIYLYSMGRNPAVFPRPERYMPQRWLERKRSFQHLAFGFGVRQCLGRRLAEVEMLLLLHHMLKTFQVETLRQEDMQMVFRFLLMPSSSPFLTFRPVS
How it was run: (§1)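 Washed adrenal mitochondria from three male Charles River rats, used within 30 min. Incubated at 37 °C, pH 7.4 (HEPES/sucrose/MgCl2/KH2PO4/malate) with 50 μM [14C]-11-deoxycorticosterone and test drug, 5-min preincubation then 10 min with mitochondria. Extracted into CH2Cl2. Substrate and corticosterone separated by silica TLC and counted by scintillation.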

[2] = target: T3, 11-beta-hydroxylase (Cytochrome P450 11B1, mitochondrial) (Rattus norvegicus, UniProt P15393); assay: Inhibition of rat adrenal 11-beta-hydroxylase at 10e-5 M; settings: rat adrenal 11-beta-hydroxylase (adrenal enzyme preparation); how it was run: as §1
T3 sequence (P15393 whole entry): T2 sequence (P15393 whole entry)

SMILES	IC50 (Thromboxane-A synthase) [µM]	IC50 [1] [µM]	inhibition at 0.0001 M [2] [%]
N#Cc1cccc(OCCn2ccnc2)c1	3.5		
CC(C)c1[nH]c2ccccc2c1Cn1ccnc1	0.015	2	
c1ccc(OCCn2ccnc2)cc1	0.66		72
O=C(O)Cc1ccccc1OCCn1ccnc1	> 10		
CN(C)C(=O)c1ccc(OCCn2ccnc2)cc1	1.1		
CNC(=O)c1ccc(OCCn2ccnc2)cc1	0.86		
NC(=O)c1ccc(OCCn2ccnc2)cc1	0.056	10	
CCOC(=O)c1ccc(OCCCn2ccnc2)cc1	3		
O=C(O)Cc1ccc(OCCn2ccnc2)cc1	0.032		
CCOC(=O)COc1ccc(OCCn2ccnc2)cc1	0.61		
N#Cc1ccc(OCCn2ccnc2)cc1	13		
NC(=O)Nc1ccc(OCCn2ccnc2)cc1	0.84		
NC(=O)c1ccccc1OCCn1ccnc1	22		
O=C(O)c1cccc(OCCn2ccnc2)c1	0.53	> 100	
O=C(O)c1ccccc1OCCn1ccnc1	> 10		
c1cn(CCOc2ccc(-c3nnn[nH]3)cc2)cn1	0.015		

SMILES	IC50 (Thromboxane-A synthase) [µM]	IC50 [1] [µM]	inhibition at 0.0001 M [2] [%]
Nc1ccc(OCCn2ccnc2)cc1	> 50		
CC(=O)Nc1ccc(OCCn2ccnc2)cc1	4		
O=C(O)c1ccc(OCCCn2ccnc2)cc1	0.027		
CCOC(=O)c1ccccc1OCCn1ccnc1	4.4		
CCOC(=O)Cc1ccccc1OCCn1ccnc1	2		
O=C(NC(=O)c1ccc(OCCn2ccnc2)cc1)c1ccccc1	0.18		
O=C(O)COc1ccc(OCCn2ccnc2)cc1	0.095	> 100	
O=[N+]([O-])c1ccc(OCCn2ccnc2)cc1	> 50		
CCOC(=O)Cc1ccc(OCCn2ccnc2)cc1	2.9		
NS(=O)(=O)c1ccc(OCCn2ccnc2)cc1	> 50		
NC(=O)Cc1ccc(OCCn2ccnc2)cc1	1.8		
CC(=O)NC(=O)c1ccc(OCCn2ccnc2)cc1	0.63		
NC(=O)COc1ccc(OCCn2ccnc2)cc1	0.85	> 100	
O=C(O)c1ccc(OCCn2ccnc2)cc1 [DAZOXIBEN]		> 100	
c1c[nH]cn1 [IMIDAZOLE]	670		
COc1ccc2c(c1)c(CC(=O)O)c(C)n2C(=O)c1ccc(Cl)cc1 [INDOMETHACIN]	> 100		
